The record followed here is ChEMBL document CHEMBL4020714, “Design, synthesis, and evaluation of curcumin derivatives as Nrf2 activators and cytoprotectors against oxidative death” (Eur J Med Chem, 2017).

The target in series [1] is Kelch-like ECH-associated protein 1 (Homo sapiens) (UniProt Q14145). Nature of the series: Induction of keap1-dependent Nrf2 stabilization in human HepG2 cells assessed as prolonged half life of Nrf2 at 5 uM pretreated for 3 hrs followed by coincubation with 5 ug/ml cycloheximide for 24 hrs by Western blot analysis relative to control. In kind it is cell-based. In outline: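 HepG2 cells pretreated with or without 5 μM compound for 3 h, then given 5 μg/mL cycloheximide for the indicated periods (up to 24 h). Total lysates are immunoblotted for Nrf2. Half-life is obtained by fitting a single-phase decay model.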
For orientation: Immunoblotting shows a protein as a band on a membrane.

Series [2] concerns the target T1, Nuclear factor erythroid 2-related factor 2 (Homo sapiens) (UniProt Q16236).
T1 sequence (whole entry): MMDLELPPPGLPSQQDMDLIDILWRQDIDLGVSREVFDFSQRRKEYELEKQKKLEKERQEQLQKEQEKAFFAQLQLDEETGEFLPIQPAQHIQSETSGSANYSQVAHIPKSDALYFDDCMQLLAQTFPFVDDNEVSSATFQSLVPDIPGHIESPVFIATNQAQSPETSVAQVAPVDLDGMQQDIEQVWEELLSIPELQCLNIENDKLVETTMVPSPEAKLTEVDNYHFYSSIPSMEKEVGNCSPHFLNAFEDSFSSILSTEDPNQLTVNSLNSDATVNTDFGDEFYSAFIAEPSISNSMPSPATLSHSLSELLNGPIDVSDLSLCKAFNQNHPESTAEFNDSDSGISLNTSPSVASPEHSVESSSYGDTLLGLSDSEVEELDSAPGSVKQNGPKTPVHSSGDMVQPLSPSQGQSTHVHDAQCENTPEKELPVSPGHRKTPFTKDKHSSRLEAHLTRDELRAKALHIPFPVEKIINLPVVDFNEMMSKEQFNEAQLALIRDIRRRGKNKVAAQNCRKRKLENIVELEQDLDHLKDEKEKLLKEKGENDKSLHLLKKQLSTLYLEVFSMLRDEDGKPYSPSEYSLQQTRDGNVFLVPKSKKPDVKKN
Nature of the series: Activation of Nrf2 in human HepG2 cells assessed as cytoprotection against t-BHP-induced oxidative cell death incubated for 24 hrs followed by compound removal with subsequent incubation with 900 uM of t-BHP for 6 hrs by MTT assay. In kind it is cell-based. In outline:
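HepG2 cells (5×10^3/well) seeded and grown 24 h in 1640 medium with 10% FBS at 37 °C and 5% CO2. Compound is added for 24 h, then removed, and cells are challenged with 900 μM t-BHP for 6 h at 37 °C. MTT (0.5 mg/mL) is added for 4 h, formazan dissolved in DMSO, and absorbance read at 570 nm. Where used, inhibitors are added 1 h before compound. Mean ± SD of three independent experiments.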
Background: Tetrazolium assays rely on reduction of a dye to a coloured formazan, in cell work by metabolically active cells.

Series [3] is described as follows: Stability of the compound in PBS at 40 uM at pH 7.4 at 25 degC measured for 30 mins by UV-Vis spectrophotometric analysis. In kind it is physicochemical. The settings on record: buffer, pH 7.4, 0.5 h. An outline of the steps:
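Compound at 40 μM in PBS (pH 7.4) at 25 °C. UV-visible absorption spectra recorded every 2 min for 30 min against blanks of solution plus DMSO.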

The target in series [4] is T1, Nuclear factor erythroid 2-related factor 2 (Homo sapiens). Nature of the series: Activation of Nrf2 in human HepG2 cells assessed as increase in GCLM expression level at 5 uM in presence of 25 uM JNK inhibitor SP600125 for 1 hr prior to compound treatment by Western blot analysis. In kind it is cell-based. An outline of the steps: (§1)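 HepG2 cells (2×10^6/well) treated at the indicated concentrations and times. Whole-cell lysates, or nuclear and cytoplasmic fractions, are prepared and quantified by BCA. Samples are run at 40 μg/lane on 12% SDS-PAGE, transferred to nitrocellulose, probed with specific antibodies and HRP secondary (1/5000), and detected by ECL. Where used, LY294002 (15 μM), SP600125 (25 μM) or DTT (400 μM) is added 1 h before compound.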

Series [5] shares this target. Nature of the series: Activation of Nrf2 in human HepG2 cells assessed as increase in GCLC expression level after 3 hrs by Western blot analysis. In kind it is cell-based. An outline of the steps:
as §1

The target is the same in series [6]. Nature of the series: Activation of Nrf2 in human HepG2 cells assessed as increase in GCLM expression level at 5 uM by Western blot analysis. Format: cell-based. The settings on record: TDE = time-dependent effect. An outline of the steps: as §1
The subject of another series is HepG2. Kind of series: Cytotoxicity against human HepG2 cells assessed as reduction in cell viability at 5 uM after 24 hrs by MTT assay. The settings on record: hepg2, 24 h. In kind it is cell-based. In outline:
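MTT viability in HepG2 cells (5×10^3/well) after 24 h exposure to compound at 5 μM. Formazan dissolved in DMSO and absorbance read at 570 nm. Mean ± SD of three independent experiments.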

Activity calls are given as the source filed them. No cut-off for these calls is given here.

Sequence of Kelch-like ECH-associated protein 1 (Homo sapiens) (Q14145 whole entry): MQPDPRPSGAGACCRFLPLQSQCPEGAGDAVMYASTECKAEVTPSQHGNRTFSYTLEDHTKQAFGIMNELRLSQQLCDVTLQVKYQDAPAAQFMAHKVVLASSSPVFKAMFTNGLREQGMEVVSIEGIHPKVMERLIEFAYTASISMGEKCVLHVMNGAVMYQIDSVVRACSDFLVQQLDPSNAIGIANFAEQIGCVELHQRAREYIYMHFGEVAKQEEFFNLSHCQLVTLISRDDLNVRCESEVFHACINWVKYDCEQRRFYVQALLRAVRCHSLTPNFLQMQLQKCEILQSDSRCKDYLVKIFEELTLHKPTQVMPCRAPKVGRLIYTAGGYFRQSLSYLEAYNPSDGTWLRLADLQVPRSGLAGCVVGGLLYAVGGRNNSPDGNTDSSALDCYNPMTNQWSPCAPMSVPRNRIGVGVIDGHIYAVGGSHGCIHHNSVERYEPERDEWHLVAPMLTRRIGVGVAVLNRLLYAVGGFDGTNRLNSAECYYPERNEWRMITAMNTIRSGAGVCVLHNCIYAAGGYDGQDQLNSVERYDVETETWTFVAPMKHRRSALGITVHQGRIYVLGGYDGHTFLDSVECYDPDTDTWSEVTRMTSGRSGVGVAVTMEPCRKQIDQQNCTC

Regarding `CC(C)(C(=O)/C=C/c1ccc(O)c(O)c1)C(=O)/C=C/c1ccc(O)c(O)c1`, the fold change (FC) in series [1] is 2.6. In addition, the Activity result is “Dose-dependent effect” in series [2], “Tde” in series [6] and “Non-Toxic” in the series with HepG2. In addition, the Stability result in series [3] is recorded as “Stable”. The outcome in series [4] was inactive. Also, the outcome in series [5] was Active.
